An excerpt weighted towards active compounds, which were near 4.2% of everything screened.
CHOP inh = blocks CHOP induction under ER stress | CHO-K1 CHOP-promoter luciferase, tunicamycin-induced, 15-18 h | inhibition, % at 10 µM | 3.8% of 220,000 active | AID 2732;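 active means compounds that reduced the stress-induced luciferase reporter signal by more than about 70% of percent inhibition, limit read from the data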
UPR CHOP act = activators of apoptotic arm of unfolded protein response (CHOP) | CHO-CHOP luciferase reporter, UPR activation, luminescence; percent of tunicamycin response over DMSO baseline | activation, % at 10 µM | 0.34% of 330,000 active | AID 449763;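 active means at 10 µM dose, activation of 40% or more, normalized to positive control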
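Material: CHO-CHOP cells, stable luciferase reporter of PERK-eIF2a-CHOP signalling; quantity: 500 reporter cells seeded per well; buffer or medium: F12 medium containing 10% fetal bovine serum; compound: one dose, 10 µM in 0.5% DMSO; incubation: 6 h compound treatment, 37 °C; measured by: Steady-Glo luciferase luminescence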
XBP1 UPR activ = activators of adaptive arm of unfolded protein response (XBP1); CHO-XBP1 luciferase reporter, IRE1-XBP1 UPR activation, luminescence; percent of tunicamycin response, DMSO as zero; activation, % at 20 µM; 0.33% of 330,000 active;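 active means versus positive control, 20 µM dose yields 30% or more activation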
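Assay system: IRE1-XBP1 luciferase reporter CHO line. Input: 1000 cells/well. Buffer or medium: F12 with 10% serum. Doses: 20 µM, 1% DMSO. Times: overnight seeding at 37 °C, 6 h compound treatment at 37 °C. Technique: Steady-Glo luciferase glow luminescence, 10 min after reagent addition.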
ANO1 activ = activates or potentiates the mouse TMEM16A chloride channel; Q8BHY3; HEK293 TMEM16A/YFP-H148Q/I152L, iodide quench fluorescence; stronger effect = lower value; B-score at 10 µM; 0.3% of 340,000 active; AID 623877;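 active means fluorescence-ratio B-score plate-corrected deviation score at least 3 library SD below zero, with starting fluorescence score within 5 deviations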;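 further: channel opened by trigger with iodide after compound preincubation; score built on the fluorescence ratio of max minus min over baseline; more negative score means more quench and so TMEM16A activation or potentiation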
Lipid droplet = modulators of hepatic lipid droplet formation; AML12 mouse hepatocytes, oleate lipid droplets, BODIPY imaging; inhibition, % at 6.5 µM; 0.4% of 240,000 active; AID 1656;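 active means lipid droplet intensity inhibited by at least 50%, with more than 500 cells counted; inconclusive means wells with under 300 cells, treated as cytotoxic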
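Assay system: AML12 mouse liver cells | Compound: 6.5 µM single-point dosing | Schedule: Overnight exposure | Technique: Fluorescence imaging, 20x objective, two fields per well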
TMEM16A inh = inhibitors of mouse TMEM16A calcium-activated chloride channel | Q8BHY3 | HEK293 TMEM16A/YFP iodide influx fluorescence, ionomycin | normalized B-score (activity score, 25-100; higher = stronger inhibition) at 10 µM | 1.2% of 310,000 active;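 active means ratio plate-corrected score three or more library SD toward inhibition, starting fluorescence score within five deviations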;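 further: score derived from kinetic fluorescence span divided by baseline fluorescence per well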
TMEM16A reconf = TMEM16A (mouse) chloride channel inhibition, re-confirmation | HEK293 TMEM16A/YFP-H148Q, iodide quench fluorescence; ionomycin added to raise cell calcium | 39% of 2,300 active | AID 652189 | inhibition, % at 10 µM | shares compounds with TMEM16A inh;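 active means mean duplicate percent inhibition, scaled so buffer wells are 0 and the reference blocker 100, over three buffer SD above buffer mean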
HEK293 Ca mobil = alters calcium mobilization in TMEM16A HEK293 cells, counter-screen. AID 652231. TMEM16A/YFP HEK293, Fluo4 calcium mobilization. calcium response (% of ionomycin), % at 10 µM. 2% of 2,300 active. shares compounds with TMEM16A inh;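 active means duplicate-averaged calcium signal over 20% of the ionomycin maximum, relative to buffer baseline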;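 further: each well's signal is peak minus trough fluorescence divided by its pre-addition baseline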
YFP-HEK293 quench = counter-screen for TMEM16A inhibitors: effect in parental YFP-HEK293 cells. shares compounds with TMEM16A inh. iodide YFP quench, ionomycin. YFP ratio F(max-min)/F0 at 10 µM. 2,300 tested, under 10 active. AID 652233;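 active means yellow fluorescent protein signal ratio exceeding the buffer control mean by over 5 SD of those controls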;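 further: ratio is mean of duplicate wells from kinetic YFP trace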
ClC-1 inh = selectivity of TMEM16A inhibitors: inhibition of rat ClC-1 chloride channel. ratio percent, % at 10 µM. shares compounds with TMEM16A inh. CHO ClC-1-YFP, iodide influx fluorescence quench; iodide control reads 0, buffer control 100. 2,300 tested, under 10 active;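 active means duplicate-mean ratio percent above the mean of iodide-only control wells, which defines zero, plus 5 of their SD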;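 further: higher percent means stronger block of ClC-1 iodide influx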
Target sequence (P35524 whole entry, looked up): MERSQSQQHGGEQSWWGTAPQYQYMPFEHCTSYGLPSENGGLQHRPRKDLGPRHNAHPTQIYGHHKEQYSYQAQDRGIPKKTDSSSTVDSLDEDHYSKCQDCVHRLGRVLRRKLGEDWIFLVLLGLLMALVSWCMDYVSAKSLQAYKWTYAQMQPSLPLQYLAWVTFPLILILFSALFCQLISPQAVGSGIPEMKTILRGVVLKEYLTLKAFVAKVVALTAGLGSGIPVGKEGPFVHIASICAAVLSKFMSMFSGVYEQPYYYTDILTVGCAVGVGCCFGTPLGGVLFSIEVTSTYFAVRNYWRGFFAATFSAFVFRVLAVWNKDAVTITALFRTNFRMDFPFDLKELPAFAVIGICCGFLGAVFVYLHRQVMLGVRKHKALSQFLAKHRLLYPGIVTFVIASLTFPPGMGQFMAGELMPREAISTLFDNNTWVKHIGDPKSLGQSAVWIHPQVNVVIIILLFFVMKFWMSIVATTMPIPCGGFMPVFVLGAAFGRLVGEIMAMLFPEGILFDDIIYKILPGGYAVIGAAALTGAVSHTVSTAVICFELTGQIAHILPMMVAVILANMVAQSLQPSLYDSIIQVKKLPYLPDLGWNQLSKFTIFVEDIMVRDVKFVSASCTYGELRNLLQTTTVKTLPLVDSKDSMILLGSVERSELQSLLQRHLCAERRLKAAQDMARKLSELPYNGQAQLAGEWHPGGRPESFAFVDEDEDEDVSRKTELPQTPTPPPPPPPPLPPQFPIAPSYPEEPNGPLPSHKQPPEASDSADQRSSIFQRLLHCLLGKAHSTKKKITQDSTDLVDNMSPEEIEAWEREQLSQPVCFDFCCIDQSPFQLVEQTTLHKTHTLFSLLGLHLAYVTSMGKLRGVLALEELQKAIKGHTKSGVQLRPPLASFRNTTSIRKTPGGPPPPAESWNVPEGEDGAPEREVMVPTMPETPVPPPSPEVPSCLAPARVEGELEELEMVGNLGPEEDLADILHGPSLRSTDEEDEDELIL
Hits are given with their value; . = inactive; ? = inconclusive; / = no result given.

SMILES	CHOP inh	UPR CHOP act	XBP1 UPR activ	ANO1 activ	Lipid droplet	TMEM16A inh	TMEM16A reconf	HEK293 Ca mobil	YFP-HEK293 quench	ClC-1 inh
O=C(Nc1ccc(Cl)cc1)Nc1nnc(SCc2ccccc2)s1	.	.	.	.	.	.	/	/	/	/
O=C(CSc1nnc(-c2ccncc2)n1Cc1ccco1)Nc1nc(-c2ccccc2)cs1	77	.	.	.	.	25	30%	.	.	.
CCCc1cc(C(=O)Nc2ccc(C(=O)c3ccccc3)cc2)n(C)n1	/	.	.	.	.	100	40%	.	.	.
CC(C)Oc1ccc(C(=O)N/N=C/c2ccc(-c3ccc(S(=O)(=O)Nc4ncccn4)cc3)o2)cc1	.	.	.	.	.	.	/	/	/	/
COC(=O)CCCCCN1C(=O)NC(C2CC2)C(C(=O)OCc2ccccc2)=C1C (stereo not given)	/	.	.	.	/	25	.	.	.	.
Cc1cc(NC(=O)CCC(=O)N(c2ccccc2)C(C(=O)NC2CCCC2)c2ccc(F)cc2)no1 (stereo not given)	/	.	.	.	.	.	/	/	/	/
COc1cccc(C(=O)Nc2ccc(Cl)c(C(F)(F)F)c2)c1	71	.	.	.	.	25	18%	.	.	.
O=C(CSc1nc2ccccc2o1)Nc1nc(-c2ccccc2)cs1	.	.	.	.	.	100	48%	.	.	.
CCOC(=O)c1cnc2ccc(OC)cc2c1Nc1ccc2c(c1)OCCO2	.	.	.	.	/	100	.	.	.	.
O=C(N[C@@H](Cc1c[nH]c2ccccc12)C(=O)O)c1ccccc1Cl	.	.	.	.	.	25	.	.	.	.
c1ccc(CSc2nnc3c4ccccc4c4ccccc4c3n2)cc1	.	.	.	/	.	.	/	/	/	/
Cc1cc(Nc2cccc(F)c2)nc(-c2ccccc2O)n1	.	.	.	.	/	.	/	/	/	/
O=c1[nH]c(=O)n(Cc2ccccc2)c2c1C(C(F)(F)F)(C(F)(F)F)N=C(c1ccco1)N2	.	.	.	.	/	.	/	/	/	/
CC(=O)Cn1cnc2c(cnn2-c2ccc(C)c(C)c2)c1=O	/	.	.	.	.	.	/	/	/	/
C=CCNCc1cccn1-c1sc2c(c1C#N)CCCC2	.	.	.	.	.	25	.	.	.	.
COc1ccc(N2CCN(C3CC(=O)N(Cc4ccccc4)C3=O)CC2)cc1 (stereo not given)	.	.	.	.	.	.	/	/	/	/
Cc1nc(NCCc2ccccc2)c2oc3ccccc3c2n1	76	.	.	.	.	25	.	.	.	.
C/C(=C\C(=O)c1ccc(C)cc1)NCc1ccc(F)cc1	/	.	.	.	/	100	.	.	.	.
CSc1ncccc1C(=O)OCC(=O)c1[nH]c(C)c(C(C)=O)c1C	/	.	.	.	/	/	/	/	/	/
O=C(Nc1ccc(F)cc1F)c1cc(-c2ccco2)on1	.	.	.	.	/	100	.	.	.	.
CCC1(CC)NC(=O)N(CC(=O)OCC(=O)Nc2cc(OC)ccc2OC)C1=O	/	.	.	.	/	/	/	/	/	/
Cn1ncc2c(N3CCN(c4ccc(Cl)c(Cl)c4)CC3)ncnc21	84	.	.	.	.	25	.	.	.	.
O=C(CSc1nc(C(F)(F)F)cc(=O)[nH]1)Nc1cccc2ccccc12	/	.	.	.	/	.	/	/	/	/
Cc1csc(NC(=O)CCCSc2nc3ccccc3s2)n1	.	.	.	.	.	100	.	32%	.	.
COc1ccc(CCC(=O)Nc2ncc(C)s2)cc1	/	.	.	.	.	.	/	/	/	/
SMILES	CHOP inh	UPR CHOP act	XBP1 UPR activ	ANO1 activ	Lipid droplet	TMEM16A inh	TMEM16A reconf	HEK293 Ca mobil	YFP-HEK293 quench	ClC-1 inh
Cc1cc2nc(N=C(N)N)nc(C)c2cc1C	.	/	/	.	.	/	/	/	/	/
O=C(CSc1nccn1Cc1ccccc1)Nc1nccs1	.	.	.	.	.	25	.	.	.	.
N#C/C(=N\Nc1ccccc1Cl)C(=O)c1ccccc1	.	.	.	.	/	100	.	.	.	.
COc1cc(/C=C2\SC(=S)N(CC(=O)O)C2=O)ccc1OC(=O)c1ccco1	/	.	.	-5.5	.	.	.	.	.	.
CC(C)OCCCNC(=O)C(Cc1ccccc1)NS(=O)(=O)c1ccc2c(c1)CCC(=O)N2 (stereo not given)	/	.	.	.	.	.	/	/	/	/
N#CCC(=O)Nc1ccc(C(=O)OCC(=O)Nc2ccccc2-c2ccccc2)cc1	.	.	.	.	.	100	.	.	.	.
Cc1cccc2nc(-c3cccnc3)c(Nc3ccccc3)n12	.	.	.	.	.	100	35.0%	.	.	.
Cc1ccc(S(=O)(=O)C(C#N)c2nc3ccccc3nc2N2CCN(C)CC2)cc1 (stereo not given)	.	.	.	.	.	.	/	/	/	/
COc1cccc(NC(=O)CN(C)C(=O)CCCc2c[nH]c3ccccc23)c1	/	.	.	.	/	/	/	/	/	/
COc1ccc(CNc2ccc(-c3ccc(OC)cc3)nn2)cc1	.	.	.	.	/	100	.	.	.	.
C=CCN1C(=O)c2ccc(C(=O)OCC(=O)Nc3ccc(S(N)(=O)=O)cc3)cc2C1=O	/	.	.	.	/	.	/	/	/	/
Cc1c(N=C/C=C/c2ccccc2)c(=O)n(-c2ccccc2)n1C	.	.	.	.	/	25	.	.	.	.
O=S(=O)(NCCOCC(F)(F)C(F)F)c1ccc2oc3ccccc3c2c1	84.9	.	.	.	/	25	23.5%	.	.	.
CCOP(=O)(c1ccc(N(C)C)cc1)C(O)c1ccccc1OC (stereo not given)	.	.	.	.	.	100	.	.	.	.
O=C(CCc1ccc(S(=O)(=O)N2CCOCC2)cc1)Nc1ccc(F)cc1[N+](=O)[O-]	/	.	.	.	/	/	/	/	/	/
O=c1cc(CSCc2ccc(Cl)cc2)[nH]c(=O)[nH]1	.	.	.	.	.	.	/	/	/	/
Cc1cnc(C(=O)OCC(=O)NC2CCCCCCC2)cn1	.	.	.	.	.	.	/	/	/	/
